High-throughput results (PubChem)
Sampled rows, rich in hits. Any-hit rate of the full collection: about 2.7%.
TNF death inh: TNF-alpha cell death inhibition in Jurkat FADD-/- cells; Jurkat FADD-/- TNF necroptosis rescue, ATP luminescence, 24 h; 0 = TNF only, 100 = no-TNF cells; activation (protection from cell death), % at 10 µM; 220,000 tested, 0.068% active;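 active = activation, meaning protection from cell death, of at least 50% relative to plate controls; inactive = activation below 50%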;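 also: necroptosis triggered by 40 ng/mL TNF-alpha added together with compound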
Wee1 stabilizer: blocks degradation of human Wee1 kinase. P30291. HeLa Luc-Wee1K328M stability, luciferase luminescence; 100% = proteasome inhibitor MG132 effect. reporter increase, % at 5 µM. 220,000 tested, 1.2% active. AID 1321;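 active = activation above the mean of all tested compounds plus 3 SD, set per screening run, cut at about 8.8% in these data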;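 also: cells exposed to compound for 20 h before luminescence read; 0% = DMSO alone and 100% = MG132 at 30 µM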
p97 ATPase inh: blocks human p97 ATPase activity | P55072 | inhibition, % at 8 µM | 220,000 tested, 0.42% active | recombinant p97 ATPase, Kinase-Glo ATP luminescence, 3 h; in the data active = inhibition above about 15%;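 also: 0% = DMSO vehicle and 100% = wells lacking enzyme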
PfM18AAP inh-1: PfM18AAP enzyme inhibition. recombinant PfM18AAP, H-Glu-NHMec fluorogenic cleavage. inhibition, % at 7.35 µM. 290,000 tested, 1.2% active. AID 1822;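 active = inhibition above the campaign mean inhibition over all tested compounds plus 3 SD, cut at about 28% in these data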;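 also: 0% = plate median of test compound wells and 100% = 2 mM ZnCl2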
zVAD death inh: L929 zVAD cell death inhibition | AID 1377 | viability rescue, % at 10 µM | L929 zVAD necroptosis rescue, ATP luminescence, 24 h; with zVAD 60 µM | 220,000 tested, 0.38% active;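 active = activation, scaled between plate controls, above about 75%, limit read from the data; inactive = activation under that limit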;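 also: 0% = zVAD with DMSO and 100% = DMSO alone without zVAD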
RBBP9 inh: blocks human serine hydrolase RBBP9; 220,000 tested, 0.2% active; inhibition, % at 7.94 µM; recombinant RBBP9, FP-Rh probe fluorescence polarization;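 active = inhibition above the campaign mean of all tested compounds plus 3 SD, cut at about 14% in these data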;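 also: plate controls were DMSO wells with RBBP9 for no effect and wells lacking RBBP9 protein for full effect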
Target sequence (O75884 whole entry, looked up): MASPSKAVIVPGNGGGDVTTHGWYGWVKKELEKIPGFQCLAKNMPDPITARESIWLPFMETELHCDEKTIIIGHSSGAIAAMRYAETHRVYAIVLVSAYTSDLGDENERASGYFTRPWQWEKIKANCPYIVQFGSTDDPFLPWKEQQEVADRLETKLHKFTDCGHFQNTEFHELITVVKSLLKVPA
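Controls: DMSO-treated enzyme wells and wells lacking RBBP9 | Material: RBBP9 protein | Technique: Fluorescence polarization | Replication: Single well per compound, no replicates | Buffer or medium: Tris-NaCl-Pluronic buffer, pH 8.0 | Timing: 30 min compound preincubation, 45 min probe labeling, 25 °C | Read-out basis: Percent inhibition from mP, scaled between DMSO and no-protein wells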
PfM18AAP inh-2: PfM18AAP inhibition, confirmation; recombinant PfM18AAP, H-Glu-NHMec fluorogenic cleavage; AID 2170; 2,400 tested, 28% active; shares compounds with PfM18AAP inh-1; inhibition, % at 7.35 µM;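 active = mean inhibition over replicate wells above the hit cutoff set for the earlier primary screen, cut at about 29% in these data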;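 also: 0% = median of test compound wells and 100% = 2 mM ZnCl2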
CTSL1 confirm: counter-screen for PFM18AAP inhibitors: confirmation of human cathepsin L inhibitors. shares compounds with PfM18AAP inh-1. purified cathepsin L1, Z-Leu-Arg-MCA fluorescence. inhibition, % at 5.96 µM. 2,400 tested, under 10 active;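 active = average inhibition across replicates above the hit cutoff set in the earlier primary screen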;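 also: 0% = median of test compound wells and 100% = Z-Phe-Ala-diazomethylketone 1 µM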
Target sequence (P07711 whole entry, looked up): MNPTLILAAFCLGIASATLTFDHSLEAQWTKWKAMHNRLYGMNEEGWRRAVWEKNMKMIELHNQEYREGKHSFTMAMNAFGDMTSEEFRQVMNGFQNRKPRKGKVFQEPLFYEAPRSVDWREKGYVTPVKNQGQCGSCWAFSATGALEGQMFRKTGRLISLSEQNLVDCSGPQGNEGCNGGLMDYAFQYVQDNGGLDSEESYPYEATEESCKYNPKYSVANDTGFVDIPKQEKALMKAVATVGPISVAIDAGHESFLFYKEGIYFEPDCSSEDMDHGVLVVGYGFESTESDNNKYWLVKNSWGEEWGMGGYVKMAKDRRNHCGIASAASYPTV
Starred values were filed as active, the others as inactive.

Results for OC(Cn1cnnc1)c1ccccc1 (centres undefined) ?
PfM18AAP inh-1: 79.0*; PfM18AAP inh-2: 76.2*; CTSL1 confirm: -2.8

Results for COc1ccc(/C=N/Nc2nccnc2Cl)cc1 ?
TNF death inh: -11.6; Wee1 stabilizer: 0.0; p97 ATPase inh: -31.1; PfM18AAP inh-1: 35.6*; zVAD death inh: -0.9; RBBP9 inh: 0.5; PfM18AAP inh-2: -37.5; CTSL1 confirm: 5.1

How did CC(C)CCNC(=O)c1ccc2c(c1)ncn2C1CCCC1 do in these assays?
TNF death inh: 1.9; Wee1 stabilizer: 2.7; p97 ATPase inh: 3.2; PfM18AAP inh-1: 2.4; zVAD death inh: 20.2; RBBP9 inh: -2.6

How did O=C(COc1ccc(S(=O)(=O)Nc2ccccc2)cc1)NCc1ccncc1 do in these assays?
TNF death inh: -1.9; Wee1 stabilizer: -0.9; p97 ATPase inh: 2.8; PfM18AAP inh-1: 2.3; zVAD death inh: 1.4; RBBP9 inh: 5.2

How did Cc1ccc(CNc2ccc3c(c2)ncn3C)cc1 do in these assays?
TNF death inh: 1.9; Wee1 stabilizer: 6.9; p97 ATPase inh: 3.7; PfM18AAP inh-1: 2.0; zVAD death inh: 0.9; RBBP9 inh: -6.1

What do the screens show for `COc1ccccc1-c1ocnc1C(=O)N1CCN(S(=O)(=O)c2ccc(NC(C)=O)cc2)CC1`?
PfM18AAP inh-1: -5.5

How did Cc1ccc(N=C2NC(=O)CS2)c(C)c1 do in these assays?
TNF death inh: -1.0; Wee1 stabilizer: 2.2; p97 ATPase inh: 3.2; PfM18AAP inh-1: 2.4; zVAD death inh: -0.1; RBBP9 inh: -6.4

What do the screens show for `CCc1cc(CNC(=O)CCc2nnc(CCCc3ccccc3)o2)on1`?
TNF death inh: 0.4; Wee1 stabilizer: -0.6; p97 ATPase inh: 3.9; PfM18AAP inh-1: 2.7; zVAD death inh: 2.5; RBBP9 inh: -5.3

How did COc1cc2cc(CN(CCc3cccc(C)c3)C(=S)NCCCN3CCOCC3)c(=O)[nH]c2cc1OC do in these assays?
TNF death inh: 1.7; Wee1 stabilizer: -2.5; p97 ATPase inh: -9.2; PfM18AAP inh-1: -1.9; zVAD death inh: -1.0; RBBP9 inh: -1.1

How did CCOC(=O)N1CCN(C(=O)CN(c2cccc(C(F)(F)F)c2)S(=O)(=O)c2ccccc2)CC1 do in these assays?
TNF death inh: -2.5; Wee1 stabilizer: -2.5; p97 ATPase inh: 2.7; PfM18AAP inh-1: 36.5*; zVAD death inh: -0.6; RBBP9 inh: -8.0; PfM18AAP inh-2: -62.1; CTSL1 confirm: -4.3

What do the screens show for `CCNC(=S)NNC(=O)c1cccs1`?
TNF death inh: -0.6; Wee1 stabilizer: -0.6; p97 ATPase inh: 3.8; PfM18AAP inh-1: 35.9*; zVAD death inh: 0.1; RBBP9 inh: -11.7; PfM18AAP inh-2: 12.8; CTSL1 confirm: 1.1

How did NC(=O)c1c(NC(=O)c2cccnc2)sc2c1CCCCC2 do in these assays?
PfM18AAP inh-1: 32.8*; PfM18AAP inh-2: -34.8; CTSL1 confirm: 0.9

How did CC(C)(C)c1nnc(N/N=C/c2ccccc2)n(N)c1=O do in these assays?
TNF death inh: 0.2; Wee1 stabilizer: -4.2; p97 ATPase inh: 0.1; PfM18AAP inh-1: 47.0*; zVAD death inh: 2.1; RBBP9 inh: -7.7; PfM18AAP inh-2: -49.5; CTSL1 confirm: 3.1

What do the screens show for `COc1ccc(C)cc1NC(=O)NNC(=O)c1ccoc1C`?
PfM18AAP inh-1: 46.6*; PfM18AAP inh-2: 20.0; CTSL1 confirm: -1.5

Results for Nc1nonc1C(=Nc1ccccc1)NO ?
TNF death inh: -3.2; Wee1 stabilizer: -2.3; p97 ATPase inh: 8.3; PfM18AAP inh-1: 42.9*; zVAD death inh: -0.6; RBBP9 inh: -5.7; PfM18AAP inh-2: 30.8*; CTSL1 confirm: -0.1

Results for O=c1cc(-c2ccc(O)c(O)c2)oc2c(C3O[C@H](CO)[C@@H](O)[C@H](O)[C@H]3O)c(O)cc(O)c12 (some centres undefined) ?
TNF death inh: 2.5; Wee1 stabilizer: -1.3; p97 ATPase inh: -0.2; PfM18AAP inh-1: 67.7*; zVAD death inh: 4.1; RBBP9 inh: -14.2; PfM18AAP inh-2: 44.7*; CTSL1 confirm: -1.5

Results for Cn1cc(P(=O)(N2CCOCC2)N2CCOCC2)cc1P(=S)(N1CCOCC1)N1CCOCC1 ?
TNF death inh: 0.1; Wee1 stabilizer: 2.2; p97 ATPase inh: -7.9; PfM18AAP inh-1: 37.2*; zVAD death inh: 0.0; RBBP9 inh: -9.4; PfM18AAP inh-2: -17.9; CTSL1 confirm: 7.3

Results for O=C1N(c2ccc(Cl)c(Cl)c2)CN(Cc2ccccc2)CN1n1cnnc1 ?
TNF death inh: 0.5; Wee1 stabilizer: -2.1; p97 ATPase inh: -0.1; PfM18AAP inh-1: 70.2*; zVAD death inh: 1.0; RBBP9 inh: 1.0; PfM18AAP inh-2: 55.4*; CTSL1 confirm: 0.7

How did CN1C(=O)c2c(sc3c2CCCC3)NC1c1ccccc1O (centres undefined) do in these assays?
TNF death inh: -2.4; Wee1 stabilizer: 1.8; p97 ATPase inh: 0.3; PfM18AAP inh-1: 34.0*; zVAD death inh: 1.8; RBBP9 inh: -7.3; PfM18AAP inh-2: -24.0; CTSL1 confirm: -0.9

What do the screens show for `O=C(COc1ccc(Br)cc1)OCCN1CCCCC1`?
PfM18AAP inh-1: -6.2

What do the screens show for `Cc1c(Cl)cccc1NS(=O)(=O)c1c(C(=O)N2CCOCC2)c(C)n(C)c1C`?
PfM18AAP inh-1: 1.8

What do the screens show for `CC(=O)Nc1ccc2nc(CN3CCC(CO)(CCc4ccccc4)CC3)ccc2c1`?
TNF death inh: 3.0; Wee1 stabilizer: -1.9; p97 ATPase inh: -2.7; PfM18AAP inh-1: -4.8; zVAD death inh: 0.6; RBBP9 inh: -2.4

Results for O=[N+]([O-])c1cccnc1Oc1ccc(C2SCCS2)cc1 ?
TNF death inh: 4.2; Wee1 stabilizer: 1.6; p97 ATPase inh: 0.0; PfM18AAP inh-1: 23.7; zVAD death inh: 0.0; RBBP9 inh: -7.1

Results for O=C(CSC(=S)N1CCCC1)NCC(=O)Nc1ccc(F)c(F)c1 ?
PfM18AAP inh-1: -7.5

Results for CN(c1ccccc1)S(=O)(=O)c1ccc(C(=O)Nc2nccs2)cc1 ?
TNF death inh: 4.9; Wee1 stabilizer: -1.3; p97 ATPase inh: 4.2; PfM18AAP inh-1: 5.1; zVAD death inh: 41.9; RBBP9 inh: -6.5

What do the screens show for `COc1ccc(C)cc1NCc1cc(=O)oc2cc(-c3ccccc3)c(O)cc12`?
TNF death inh: 1.4; Wee1 stabilizer: 2.8; p97 ATPase inh: -3.9; PfM18AAP inh-1: 8.3; zVAD death inh: 0.0; RBBP9 inh: 0.7

What do the screens show for `COCCc1nc2ccc(C(=O)N(C)Cc3cccc(-n4nc(C)cc4C)c3)cc2o1`?
PfM18AAP inh-1: -4.0
